Assay results taken from ChEMBL document CHEMBL1153915, “[18F]FEAC and [18F]FEDAC: Two novel positron emission tomography ligands for peripheral-type benzodiazepine receptor in the brain” (Bioorg Med Chem Lett, 2009).

Experiments:
Striatum [1] = test: Drug uptake in non-lesioned Sprague-Dawley rat striatum assessed as standardized uptake value; assay type: ADME, tissue-based; details: in vivo
Method in brief: (§1)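 Dynamic small-animal PET of [18F]-labelled ligand in neuroinflammatory rats (n = 4). Striatal time-activity curves are expressed as SUV = (radioactivity per cm3 tissue / injected radioactivity) × g body weight, as mean ± SD.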

Striatum [2] = test: Drug uptake in kainic acid-lesioned Sprague-Dawley rat striatum assessed as standardized uptake value; assay type: ADME, tissue-based; details: in vivo; method in brief: as §1
Striatum [3] = test: Ratio of drug uptake in kainic acid-lesioned to non-lesioned Sprague-Dawley rat striatum after 10 to 20 mins; assay type: ADME, tissue-based; details: in vivo
Method in brief: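 From small-animal PET time-activity curves in neuroinflammatory rats (n = 4), the radioactivity in the lesioned striatum is divided by that in the non-lesioned striatum over the scan, and the maximum ratio is taken.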

[4] = Displacement of [11C]flumazenil from CBR receptor in rat brain membrane; assay type: cell membranes
Method in brief: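 Competition against [11C]flumazenil binding in rat brain homogenate; Ki derived; mean ± SD from duplicate homogenates.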

[5] = Distribution coefficient, log D in octanol/phosphate buffer at pH 7.4 by shaking flask method; assay type: physicochemical
Translocator protein [6] = molecular target: T1, Translocator protein (Rattus norvegicus, UniProt P16257); test: Displacement of [11C]PK11195 from PBR receptor in rat brain membrane; assay type: cell membranes
Translocator protein [7] = molecular target: T1, Translocator protein; test: Displacement of [11C]DAA1106 from PBR receptor in rat brain membrane; assay type: cell membranes

T1 sequence (P16257 whole entry, looked up): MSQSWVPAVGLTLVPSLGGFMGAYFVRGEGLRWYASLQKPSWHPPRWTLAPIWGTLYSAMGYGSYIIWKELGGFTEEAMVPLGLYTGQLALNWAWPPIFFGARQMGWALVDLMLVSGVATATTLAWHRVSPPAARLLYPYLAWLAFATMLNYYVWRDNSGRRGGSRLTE

Row | Structure (SMILES) | SUV (Striatum [1]) | SUV (Striatum [2]) | Ratio (Striatum [3]) | Ki [4] [nM] | logD [5] | Ki (Translocator protein [6]) [nM] | Ki (Translocator protein [7]) [nM]
1 | CCN(Cc1ccccc1)C(=O)Cn1c(=O)n(C)c2cnc(-c3ccccc3)nc21 |  |  |  | > 8400 | 3.3 | 0.2 | 
2 | Cn1c(=O)n(CC(=O)N(CCF)Cc2ccccc2)c2nc(-c3ccccc3)ncc21 |  |  |  | > 8400 | 3.1 | 0.51 | 
3 | CCC(C)N(C)C(=O)c1cc2ccccc2c(-c2ccccc2Cl)n1 (stereo not given) [PK-11195] |  |  |  | > 8400 | 3.7 |  | 
4 | CN(Cc1ccccc1)C(=O)Cn1c(=O)n(CCF)c2cnc(-c3ccccc3)nc21 |  |  |  | 8400 | 3.2 | 1.34 | 
5 | COc1ccc(OCCF)c(CN(C(C)=O)c2cc(F)ccc2Oc2ccccc2)c1 |  |  |  | > 1000 | 3.8 |  | 0.08
6 | COc1ccc(OCC[18F])c(CN(C(C)=O)c2cc(F)ccc2Oc2ccccc2)c1 | 1.3 | 1.5 |  |  |  |  | 

The remaining lines, values ahead:

Row | SUV (Striatum [1]) | SUV (Striatum [2]) | Ratio (Striatum [3]) | Ki [4] [nM] | logD [5] | Ki (Translocator protein [6]) [nM] | Ki (Translocator protein [7]) [nM] | Structure (SMILES)
7 | 0.8 | 1.2 | 2.5 |  |  |  |  | CCN(Cc1ccccc1)C(=O)Cn1c(=O)n(CC[18F])c2cnc(-c3ccccc3)nc21
8 |  |  |  | > 8400 | 3.6 | 0.49 |  | CCN(Cc1ccccc1)C(=O)Cn1c(=O)n(CCF)c2cnc(-c3ccccc3)nc21
9 | 0.9 | 1.6 | 2.5 |  |  |  |  | CN(Cc1ccccc1)C(=O)Cn1c(=O)n(CC[18F])c2cnc(-c3ccccc3)nc21
